This is a sample that favours compounds with a hit; in the whole collection about 2.6% have one here.
Granule exo inh – lytic granule exocytosis inhibition. actives 0.66% (n = 360,000). inhibition, % at 10 µM. TALL-104 LAMP-1 surface exposure, flow cytometry; cells stimulated with thapsigargin and PMA;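 active = inhibition above about 55%, limit read from the data; inconclusive = no clear call, values can overlap the other calls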
MC4R barr agon – human MC4R agonism via beta-arrestin; P32245; U2OS MC4R beta-arrestin complementation, luminescence; percent of melanotan II response, DMSO zero; activation, % at 8.9 µM; actives 0.98% (n = 360,000);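 active = activation above a per-plate cutoff, the mean activation of sample wells on that plate plus 3 SD, cut at about 8% in these data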
Target sequence (P32245 whole entry, looked up): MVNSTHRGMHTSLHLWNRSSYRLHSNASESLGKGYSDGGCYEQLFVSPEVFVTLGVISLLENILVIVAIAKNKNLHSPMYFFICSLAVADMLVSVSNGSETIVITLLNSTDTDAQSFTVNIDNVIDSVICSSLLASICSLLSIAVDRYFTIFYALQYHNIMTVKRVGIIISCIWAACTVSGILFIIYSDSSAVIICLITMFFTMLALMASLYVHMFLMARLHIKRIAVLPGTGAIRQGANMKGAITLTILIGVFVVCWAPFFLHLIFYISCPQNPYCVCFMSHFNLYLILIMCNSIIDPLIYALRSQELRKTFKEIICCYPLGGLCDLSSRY
hiPSC survival – hiPSC single-cell survival enhancement | survival enhancement, % at 20 µM | ATPlite luminescence; 100% = ROCK inhibitor wells, 0% = DMSO | actives 0.044% (n = 360,000) | AID 602274; in the data active = survival enhancement above about 18%;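 note: cells exposed to compounds for 16 hours before the ATP read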
ABCB6 inh 2 – inhibitors of human ABC transporter ABCB6; Q9NP58; K562-ABCB6 porphyrin accumulation, flow cytometry, 1 h; hits give low values; fluorescence ratio to DMSO, % at 10 µM; actives 0.19% (n = 360,000); AID 602162;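 active = fluorescence ratio to DMSO below 75%, the collection mean minus 3 SD; inconclusive = too few cells collected in the well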;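 note: signal is porphyrin accumulated inside mitochondria; 100% equals median channel fluorescence of DMSO control wells; lower ratio means ABCB6 inhibition with less porphyrin fluorescence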
MC4R antagonist – antagonists of human melanocortin 4 receptor (MC4R); P32245; MC4R-expressing cells, MTII-stimulated cAMP, LANCE TR-FRET; inhibition, % at 6.5 µM; actives 0.48% (n = 360,000); AID 540295;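 active = inhibition above its plate's cutoff, the mean of tested wells on that plate plus 3 SD, cut at about 29% in these data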;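 note: 0% = Melanotan II alone and 100% = Melanotan II plus saturating MCL0020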
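system = U2OS cells with stable human MC4R expression | also added = Melanotan II challenge after compound preincubation | dosing = one concentration, 6.5 µM nominal | incubation = compound 30 min, challenge 1 h, detection 1 h | measured by = TR-FRET with Eu-cAMP and labeled anti-cAMP, 671 nm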
TbMetRS inhib – Trypanosoma brucei MetRS inhibition | purified T. brucei MetRS, ATP depletion, Kinase-Glo luminescence | inhibition, % at 11.9 µM | AID 624268 | actives 0.4% (n = 360,000);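 active = inhibition above a per-plate cutoff of the control wells' mean inhibition plus 3 SD, cut at about 5.5% in these data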;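 note: 0% = DMSO wells median and 100% = median of wells with control inhibitor compound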
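System: purified T. brucei MetRS enzyme / Detection: Kinase-Glo luciferase luminescence reporting remaining unconsumed ATP / Medium: HEPES buffer with MgCl2, KCl, DTT, spermine, BSA, pyrophosphatase / Replication: singlicate, one well per compound / Evaluation: percent inhibition relative to median high and low control wells / Schedule: 2 h aminoacylation at 25 °C after 15 min preincubation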
U2OS cAMP counter – counter-screen for MC4R antagonists: nonselective cAMP signaling inhibitors | shares compounds with MC4R antagonist | parental U2OS, forskolin cAMP, LANCE TR-FRET | inhibition, % at 6.5 µM | actives 26% (n = 1,600) | AID 602193;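 active = mean inhibition over triplicates above the low-control well mean plus 3 SD, set per campaign, cut at about 13% in these data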;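 note: signal is single emission at 671 nm which falls as cellular cAMP rises; 0% = forskolin-stimulated wells and 100% = buffer without forskolin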
MC4R cAMP antag – human MC4R cAMP antagonism confirmation. shares compounds with MC4R antagonist. MC4R-expressing cells, MTII-stimulated cAMP, TR-FRET. inhibition, % at 6.5 µM. actives 27% (n = 1,600). AID 602195; in the data active = inhibition above about 29%;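 note: 0% = agonist stimulated wells alone and 100% = agonist stimulated wells plus saturating reference antagonist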
MC4R barr conf – human MC4R beta-arrestin agonism confirmation; actives 31% (n = 2,400); shares compounds with MC4R barr agon; activation, % at 8.9 µM; AID 602192; U2OS MC4R beta-arrestin recruitment, luminescence; scaled DMSO 0%, Melanotan II 100%;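 active = mean activation across replicates above the hit cutoff set in the earlier primary screen, cut at about 8% in these data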
MOR-DOR barr ag – activates mu-delta opioid heterodimer, MC4R agonist counter-screen; shares compounds with MC4R barr agon; U2OS PathHunter beta-arrestin, beta-gal luminescence; percent of deltorphin B response, DMSO zero; activation, % at 9.2 µM; actives 5.8% (n = 2,400);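 active = mean activation across replicates exceeds the hit threshold derived in the earlier primary screen, cut at about 18% in these data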;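 note: 100% = deltorphin B at 0.9 µM final and 0% = DMSO alone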
Granule exo CP1 – blocks lytic granule exocytosis; inhibition, % at 10 µM; shares compounds with Granule exo inh; AID 651954; actives 11% (n = 1,500); TALL-104 cells, LAMP-1 externalization, flow cytometry; stimulated with PMA plus thapsigargin; in the data active = inhibition above about 60%;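 note: 0% = stimulated vehicle wells and 100% = unstimulated wells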
Numbers without * were called inactive; ? = inconclusive; / = no result shown; ! = not active in a repeat.

SMILES	Granule exo inh	MC4R barr agon	hiPSC survival	ABCB6 inh 2	MC4R antagonist	TbMetRS inhib	MC4R barr conf	MOR-DOR barr ag	others
NC(=O)c1nsc(C(=O)N(c2ccccc2F)C(C(=O)NCc2ccccc2)c2ccc(O)cc2)c1N (stereo unspecified)	39.4	1.4	0.6	102.0	24.2	-0.2	/	/
Cc1ccc(NC(=O)CSc2ccccc2NC(=O)c2ccccc2)cc1Cl	-4.5	12.6*	0.9	99.0	12.0	0.0	8.2	24.1*
Cc1csc(NC(=O)c2cc(-c3ccccc3)nc3ccccc23)n1	-0.9	12.3*	-0.8	85.0	-1.9	-0.9	3.5	7.5
CC[C@]12c3[nH]c4cc(CCC(=O)N(C)C)ccc4c3CCN1C(=O)[C@@H](CC(=O)NC(C)(C)C)C[C@@H]2C(=O)N1CCN(C(=O)c2ccco2)CC1	-0.8	0.3	0.3	101.0	11.1	-0.8	/	/
O=[N+]([O-])c1ccc(-c2ccc(/C=N/c3c(-c4ccco4)nc4ccccn34)o2)cc1	-0.1	12.6*	-0.6	134.0	3.9	-0.3	9.2*	9.2
COc1ccc(NC(=O)COC(=O)c2cc(SC)ccc2Cl)c(OC)c1	1.1	22.2*	0.3	100.0	7.0	0.0	9.1*	12.2
C=CCC[C@@H](Cc1ccc(F)cc1)C(=O)OC[C@@H](Cc1c[nH]c2ccccc12)NC(=O)[C@H](CC=C)CC(=O)N[C@H](CO)Cc1ccccc1	-2.4	10.4*	-2.1	100.0	14.6	-0.1	4.8	5.3
Cc1ccc(Cc2cnc(NC(=O)CN3CCOCC3)s2)cc1Cl	4.1	-0.8	1.1	97.0	5.8	-0.1	/	/
Cc1nnc(SCC(=O)NC2CC2)n1-c1ccccc1	-1.6	1.4	-0.3	98.0	-3.3	-0.8	/	/
CCN(CC(=O)c1c(N)n(C)c(=O)n(C)c1=O)c1cccc2ccccc12	-0.6	1.6	-0.7	98.0	3.5	-0.3	/	/
CN(Cc1ccccc1)C(=C(Cl)Cl)C(=C1NCCN1)[N+](=O)[O-]	-1.6	-1.1	0.7	101.0	3.7	0.1	/	/
Oc1ccccc1-n1nc2ccc3nonc3c2n1	-1.4	0.2	0.7	101.0	22.8	0.2	/	/
COc1ccccc1C(=O)Nc1nnc(-c2ccccc2)s1	1.6	-1.2	-0.1	107.0	-3.1	-1.2	/	/
O=C(COc1cc(Cl)c(Cl)cc1Cl)Nc1cccc(O)c1	1.4	19.6*	-0.1	99.0	23.3	-0.7	7.2	8.5
Cc1cc(C)nc(SCC(=O)Nc2ncc(Cc3ccc(Cl)c(Cl)c3)s2)n1	-5.1	20.8*	-1.5	91.0	1.8	-0.9	7.4	1.9
Cn1c(=O)[nH]c2ncccc21	-1.7	-0.1	-0.2	101.0	5.0	-1.0	/	/
Cc1ccc(N(C(=O)CNC(=O)c2ccco2)C(C(=O)NC2CCCC2)c2ccncc2)cc1C (stereo unspecified)	-9.1	2.2	-0.3	94.0	15.5	-0.4	/	/
CC(C)Cc1ccc(C(C)CC2=CCC(CN(C)C)C2=O)cc1 (stereo unspecified)	66.1*	6.6	-3.5	91.0	39.0*	-0.5	/	/	U2OS cAMP counter=1.7;MC4R cAMP antag=45.9*;Granule exo CP1=-4.2
CNS(=O)(=O)c1cccc(C(=O)OCC(=O)Nc2ccc(-c3nc4ccc(C)cc4s3)cc2)c1	0.2	15.6*	-2.4	92.0	7.5	0.1	7.3	5.7
CSc1ncc(Cl)c(C(=O)Nc2nnc(SC/C=C/c3ccccc3)s2)n1	1.1	-1.0	-2.4	97.0	4.2	-0.7	/	/
CC1(C(=O)NS(=O)(=O)c2cccc(F)c2)CCN1C(=O)CCc1ccc(Cl)cc1Cl (stereo unspecified)	-15.4	-2.2	-2.4	97.0	2.6	0.0	/	/
CC(C)(C)NC(=O)CN(C(=O)CCC(=O)Nc1nccs1)c1ccccc1F	2.0	11.8*	-1.0	97.0	10.2	-0.2	-0.5	1.6
CC(C)Nc1nc(Nc2ccccc2Cl)c2sccc2n1	19.0	-1.1	-1.3	95.0	15.1	0.2	/	/
CC1CC(C)CN(C(=O)c2cc(S(=O)(=O)N3CCCCC3)ccc2Cl)C1 (stereo unspecified)	7.6	-2.6	-0.6	97.0	5.1	0.4	/	/
CCCc1c(C(=O)N/N=C/c2c(OC)ccc3ccccc23)nnn1-c1nonc1N	-3.2	24.6*	-0.5	95.0	-0.8	-0.5	11.1*	4.6
SMILES	Granule exo inh	MC4R barr agon	hiPSC survival	ABCB6 inh 2	MC4R antagonist	TbMetRS inhib	MC4R barr conf	MOR-DOR barr ag	others
O=C(CCc1c[nH]c2ccccc12)NCC1COc2ccccc2O1 (stereo unspecified)	8.5	10.6*	-0.1	92.0	13.9	0.5	-3.4	1.0
O=[N+]([O-])c1ccc(/C=C/c2ccc3cccc([N+](=O)[O-])c3n2)cc1	-3.6	10.0*	0.7	99.0	4.4	0.1	4.2	7.1
CCc1ccc(C2CC(c3ccc(F)cc3)Nc3nc(N)nn32)cc1 (stereo unspecified)	-1.6	24.7*	-0.3	99.0	3.8	-1.8	17.3*	0.9
O=C(CCN1C(=O)/C(=C\c2ccccc2)SC1=S)NNC(=O)c1cccnc1	2.7	21.1*	-1.0	98.0	1.2	-0.7	5.1	0.8
O=C(Nc1ccc(Cl)cc1)OCc1cc(-c2ccccc2Cl)on1	-0.7	11.1*	-3.7	96.0	4.3	-0.2	8.6*	4.9
O=C(Cn1ncc(Cl)c(Cl)c1=O)N1CCOCC1	-1.1	5.2	0.9	101.0	2.5	-1.6	/	/
COc1ccc(/C=N/Nc2ccc(C(F)(F)F)cc2[N+](=O)[O-])cc1O	-1.8	20.3*	-0.9	100.0	-7.6	-1.1	3.6	4.1

Bioassay records as filed in PubChem BioAssay.
